Series [1] deals with MDA-MB-231. Description: Anti-proliferation assay. In kind it is cell-based. The settings on record: Homo sapiens, MDA-MB-231, 48 h, read-out: IC50 against proliferation, MDA-MB-231. The gist of the method: (§1)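 Cells thawed, grown in RPMI 1640 + 10% FBS at 37 °C, 5% CO2; used in log phase. Seeded 10 000–12000 cells/well, after 4 h test compound added at working concentrations 0.16/0.8/4/20/100 μmol L−1 in complete medium. MTT (5 mg mL−1) added for 4 h, formazan dissolved in DMSO, absorbance at 570 nm.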

In series [2] the test system is HEL. Put plainly: Anti-proliferation assay. The conditions noted are these: Homo sapiens, 48 h, read-out: IC50 against proliferation, HEL. Format: cell-based. The gist of the method: as §1
The test system of series [3] is K562. Description: Anti-proliferation assay. Format: cell-based. The conditions noted are these: Homo sapiens, K562, 48 h, read-out: IC50 against proliferation, K562. The gist of the method: as §1
For series [4], the system named is HuH7. Put plainly: Anti-proliferation assay. Format: cell-based. The conditions noted are these: Homo sapiens, Huh-7, 48 h, read-out: IC50 against proliferation, HuH7. The gist of the method: as §1
Series [5] relates to PLC/PRF/5. Put plainly: Anti-proliferation assay. Format: cell-based. The settings on record: Homo sapiens, PLC-PRF-5, 48 h, read-out: IC50 against proliferation, PLC/PRF/5. The method, boiled down: as §1
The subject of series [6] is HEPG2. Put plainly: Anti-proliferation assay. Format: cell-based. The settings on record: Homo sapiens, HepG2, 48 h, read-out: IC50 against proliferation, HEPG2. The method, boiled down:
as §1

The target of series [7] is T1, APN from porcine kidney (Sus scrofa, UniProt P15145).
T1 sequence (P15145 1-963): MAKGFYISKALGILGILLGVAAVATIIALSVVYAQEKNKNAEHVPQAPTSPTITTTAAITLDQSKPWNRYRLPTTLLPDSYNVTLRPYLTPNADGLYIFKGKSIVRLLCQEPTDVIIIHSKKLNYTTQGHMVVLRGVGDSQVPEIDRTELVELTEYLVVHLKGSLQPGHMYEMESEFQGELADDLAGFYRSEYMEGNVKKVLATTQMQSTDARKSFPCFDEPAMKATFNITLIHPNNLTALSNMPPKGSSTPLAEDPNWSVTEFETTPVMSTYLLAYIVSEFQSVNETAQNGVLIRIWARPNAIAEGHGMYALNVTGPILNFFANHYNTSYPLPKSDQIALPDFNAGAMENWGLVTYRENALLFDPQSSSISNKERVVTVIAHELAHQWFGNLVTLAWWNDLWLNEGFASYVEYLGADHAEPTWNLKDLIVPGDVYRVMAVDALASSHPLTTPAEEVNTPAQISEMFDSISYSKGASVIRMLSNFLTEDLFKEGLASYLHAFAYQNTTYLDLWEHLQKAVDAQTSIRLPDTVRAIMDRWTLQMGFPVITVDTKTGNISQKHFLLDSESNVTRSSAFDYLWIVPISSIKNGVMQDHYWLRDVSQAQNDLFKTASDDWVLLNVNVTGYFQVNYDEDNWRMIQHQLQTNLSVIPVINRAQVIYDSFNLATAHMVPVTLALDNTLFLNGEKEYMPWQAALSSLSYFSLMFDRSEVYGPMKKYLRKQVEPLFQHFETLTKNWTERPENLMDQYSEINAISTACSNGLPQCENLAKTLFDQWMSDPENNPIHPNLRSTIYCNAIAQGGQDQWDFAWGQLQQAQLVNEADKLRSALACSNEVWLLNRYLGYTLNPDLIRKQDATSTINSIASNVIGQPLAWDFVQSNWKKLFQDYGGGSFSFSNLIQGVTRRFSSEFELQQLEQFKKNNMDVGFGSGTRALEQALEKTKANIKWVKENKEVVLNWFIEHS
Description: APN inhibition assay. Format: biochemical.

In series [8] the test system is human umbilical vein endothelial cells (HUVECs). Put plainly: HUVEC tubular structure formation assay. In kind it is cell-based. The settings on record: 5 μM, 4 h on Matrigel.
Series [9] relates to rat thoracic aorta ring. Put plainly: Rat aortic ring assay. The settings on record: 5 μM, 9 days. The method, boiled down: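 Thoracic aortas from 8–10 week-old male SD rats, cleaned of fibroadipose tissue, cut into 1 mm rings, embedded between Matrigel layers. Test compound in M199 added; cultured at 37 °C, 5% CO2 for 9 days with medium plus compound renewed every three days. Micro-vessels imaged by inverted microscope at 100×.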

Series [10] can be described thus: Stability in simulated gastric fluid. In kind it is in vitro ADME. The settings on record: 2 μM, 37 °C, pH 1.20, up to 24 h. The method, boiled down:
(§2)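 Test compound at 2 μM final in simulated gastric fluid (NaCl, pepsin, HCl; pH 1.20) or simulated intestinal fluid (KH2PO4, pancreatin; pH 6.8), shaken at 37 °C, 600 rpm. At 0, 1, 2, 6, 24 h quenched with cold acetonitrile containing tolbutamide/labetalol IS, centrifuged 4 °C; remaining compound by LC/MS/MS peak area ratio analyte/IS, C18 column.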

Series [11] in a line: Stability in simulated intestinal fluid. In kind it is in vitro ADME. The settings on record: 2 μM, 37 °C, pH 6.8, up to 24 h. The method, boiled down: as §2
Series [12] is described as follows: Metabolic stability in mouse liver microsomes. In kind it is in vitro ADME. The conditions noted are these: for CLint(liver): NADPH; for Remaining (NCF = 60 min): no co-factor. The gist of the method:
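CD-1 mouse liver microsomes in 100 mM potassium phosphate buffer, preincubated 10 min at 37 °C with NADPH (1 mM final) or without co-factor. Test compound spiked to 1 μM final; testosterone positive control. Sampled at 5, 15, 30, 45, 60 min, quenched in cold acetonitrile with tolbutamide/labetalol IS, LC-MS/MS. T1/2 and CLint from first-order kinetics.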
On the technique in general: Liver microsomes are vesicles of endoplasmic reticulum, rich in cytochrome P450 enzymes.

The nature of series [13]: In vivo PK study in Sprague Dawley rats. The conditions noted are these: male, rat, plasma. The gist of the method: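 Male SD rats, 180–220 g, acclimatised one week, fasted 12 h. Single dose i.v. infusion (jugular vein cannula sampling) or oral; blood taken predose and to 24 h (i.v. from 0.083 h, oral from 0.25 h). Plasma by centrifugation, stored −20 °C, LC-MS/MS quantitation.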

The mark [14] stands for this setting: mouse liver microsomes, 1 μM, 60 min.

Consider `CC(C)C[C@H](NC(=O)[C@@H](O)[C@H](N)Cc1ccccc1)C(=O)O` [Bestatin, reference compound], for which the IC50 in series [1], in [2], in [3], in [4], in series [5] and in series [6] was over 100 µM each time.
The term half-life denotes the time in which the quantity being followed falls by half. Low values mean fast loss, high ones slow loss. Broadly, the microsomal CLint is a measure of how fast metabolising enzymes remove a compound, apart from limits set by blood flow. The term Tmax denotes the time from dosing to the highest level. The clearance is the rate of elimination divided by the concentration. The low end stands for a low capacity for elimination, the high end for a high capacity for elimination. What is called AUC(0-inf) is total exposure, with the tail of the curve extrapolated. Low readings indicate low exposure, high ones high exposure. By AUC(0-t) is commonly meant the area under the concentration-time curve up to a stated or last time point. Higher therefore signals high exposure. Usually Cmax stands for the peak of the concentration-time curve. Take `CC(C)C[C@H](NC(=O)NCc1cn(-c2ccccc2C(=O)OCn2cc(F)c(=O)[nH]c2=O)nn1)C(=O)NO` [Compound 3, (5-fluoro-2,4-dioxo-3,4-dihydropyrimidin-1(2H)-yl)methyl (S)-2-(4-((3-(1-(hydroxyamino)-4-methyl-1-oxopentan-2-yl)ureido)methyl)-1H-1,2,3-triazol-1-yl)benzoate]: the IC50 in [7] is 0.5 ± 0.29 µM; in series [1], over 100 µM; in series [2] it was 47.2 ± 19.3 µM; in series [3], 25.6 ± 12.3 µM; in [4] it was over 100 µM; in series [5] it was over 100 µM. Further, the IC50 in series [6] is over 100 µM. In addition, the “APN inhibitory activity, fold more potent than bestatin” value in [7] (vs positive control bestatin) was “over 8 fold”. Moreover, the “Effect on HUVEC capillary tube formation” value in series [8] is given as “could inhibit the capillary tube formation”. Moreover, the “Effect on micro-vessel growth of rat aortic ring” value in series [9] is “could prevent the micro-vessel growth”. In addition, in [10], the “Stability in simulated gastric fluid” value is listed as “very stable”. Moreover, the “Stability in simulated intestinal fluid” value in series [11] is given as “slowly cleaved”. This molecule also displayed a half-life at 1 μM in [12] (CD-1, mouse, liver microsomes) of 94.9 min. Further, in series [12] (CD-1, mouse, liver microsomes), the microsomal CLint at 1 μM was found to be 14.6 µL/min/mg. Moreover, the “CLint(liver)” value in series [12] (mouse liver microsomes, 1 μM) was determined as 57.8 mL/min/kg. Also, in [12] (setting [14]), the “Remaining (NCF = 60 min)” value was 80.1%. The “Remaining (T = 60 min)” value in series [12] (mouse liver microsomes, 1 μM, with NADPH, 60 min) is on record as 69.4%. Also, the Tmax in series [13] (iv, 10 mg/kg) was found to be 5 min; in [13] (po, 50 mg/kg) it was 25 ± 8.64 min. The clearance in series [13] (iv, 10 mg/kg) is 12.3 mL/min/kg. The half-life in series [13] (iv, 10 mg/kg) is 52 ± 23.2 min; in [13] (po, 50 mg/kg) it was 266 ± 246 min. In addition, the AUC(0-inf) in series [13] (po, 50 mg/kg) turned out to be 510 ± 99.3 ng·h/mL. Further, the AUC(0-t) in series [13] (po, 50 mg/kg) stood at 484 ± 119 ng·h/mL. Besides, the Cmax in [13] (po, 50 mg/kg) worked out at 337 ± 158 ng/mL.
On to `C[C@]12CC[C@H]3[C@@H](CCC4=CC(=O)CC[C@@]43C)[C@@H]1CC[C@@H]2O` [Testosterone, reference compound], for which, in series [12] (mouse liver microsomes, 1 μM), the “CLint(liver)” value was found to be 998.5 mL/min/kg. The “Remaining (NCF = 60 min)” value in series [12] (setting [14]) is 91.0%.

The values are drawn from publication PMC11808297 (RSC Advances, 2025).
